Assay outcomes as filed in PubChem BioAssay.
SENP1 inh = human SENP1 catalytic domain inhibitors, primary screen, biochemical, FRET, uHTS. Sentrin-specific protease 1 (Homo sapiens), Q9P0U3. recombinant SENP1 catalytic domain, CyPet-SUMO1-YPet FRET cleavage. inhibition, % at 10 µM. hit rate 0.21% among 360,000. AID 624204, 2012;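 active = inhibition at least 30% at 10 µM, raw YFP signal under a set limit, fluorescence ratio 0.5 to 1.5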;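 note: 0% = enzyme with DMSO and 100% = no enzyme wells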
Target sequence (Q9P0U3 419-644 limits assumed): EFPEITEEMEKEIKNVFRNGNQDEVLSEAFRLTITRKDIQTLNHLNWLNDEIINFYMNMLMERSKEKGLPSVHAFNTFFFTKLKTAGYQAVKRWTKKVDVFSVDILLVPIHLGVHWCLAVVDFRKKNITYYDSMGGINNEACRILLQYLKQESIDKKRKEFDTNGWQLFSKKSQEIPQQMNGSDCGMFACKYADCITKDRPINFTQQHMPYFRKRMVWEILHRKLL
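system = hSENP1 catalytic domain, recombinant | reagent = SFCypet-SUMO1-SFYpet substrate at 25 nM | doses = one dose per compound, 10 µM, 0.5% DMSO | incubation = enzyme reaction for 50 min at room temperature, dark | measured by = FRET, CFP and YFP emission | controls = no-enzyme low, enzyme-DMSO high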
UCH37 inh = inhibitors of human UCH37 deubiquitinase, primary screen, biochemical, Ub-AMC cleavage, fluorescence; inhibition, % (test concentration not listed); hit rate 0.33% among 330,000; Ubiquitin carboxyl-terminal hydrolase isozyme L5 (Homo sapiens), Q9Y5K5; AID 588478, 2011; purified proteasome/UCH37;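 active = mean inhibition over replicate wells above about 20%, limit read from the data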;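 note: 0% = compound-free wells with enzyme and 100% = wells lacking proteasome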
Target sequence (Q9Y5K5 whole entry, looked up): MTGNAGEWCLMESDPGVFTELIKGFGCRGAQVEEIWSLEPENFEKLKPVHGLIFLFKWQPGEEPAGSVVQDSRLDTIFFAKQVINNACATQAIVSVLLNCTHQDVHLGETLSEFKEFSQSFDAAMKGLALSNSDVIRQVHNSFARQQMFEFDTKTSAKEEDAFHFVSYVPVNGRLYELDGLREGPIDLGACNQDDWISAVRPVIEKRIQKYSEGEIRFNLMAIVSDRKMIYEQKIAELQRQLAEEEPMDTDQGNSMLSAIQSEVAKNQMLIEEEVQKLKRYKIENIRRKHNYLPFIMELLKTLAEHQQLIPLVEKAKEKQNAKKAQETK
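Test system – human UCH37 enzyme supplied as purified proteasome complex · Incubation – 30 min preincubation with enzyme, 25 min cleavage at room temperature · Detection – AMC fluorescence from Ub-AMC cleavage, excitation 355 nm, emission 460 nm · Benchmarks – no-proteasome wells (full inhibition) and compound-free wells (no inhibition)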
NR3A LBD binder = binders of NR3A ligand-binding domain, primary screen, biophysical, differential scanning fluorimetry, uHTS | Glutamate receptor ionotropic, NMDA 3A (GRIN3A) ligand-binding domain | NR3A LBD differential scanning fluorimetry, Tm shift; 0% = protein alone, 100% = glycine-bound protein | Tm shift relative to glycine control, % at 25 µM | hit rate 2.5% among 340,000;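 active = melting temperature shift of at least 10% of the positive control shift, at one fixed dose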
ATG4B inh = ATG4B protease inhibitors, primary screen, biochemical, fluorescence, uHTS; inhibition, % at 8.33 µM; ATG4B cleavage of LC3-PLA2, NBD-HPC fluorescence, 1 h; AID 504462, 2011; hit rate 0.51% among 340,000; in the data active = inhibition above about 40%
NadD inh = inhibitors of S. aureus NadD, primary screen, biochemical, colorimetric, uHTS; purified NadD enzyme, colorimetric absorbance read-out; inhibition, % at 20 µM; hit rate 0.78% among 360,000; in the data active = inhibition above about 26%
ATG4B conf = ATG4B protease inhibitors, retest, confirmation, biochemical, fluorescence, single concentration. inhibition, % at 8.33 µM. ATG4B protease fluorescent substrate cleavage assay. hit rate 92% among 320. shares compounds with ATG4B inh; in the data active = inhibition above about 39%
PLA2 counter = PLA2 enzyme inhibition, counter-screen for ATG4B inhibitor project, biochemical, single concentration, uHTS hits. hit rate 66% among 1,600. shares compounds with ATG4B inh. purified PLA2, NBD-C6-HPC fluorescence, 45 min. AID 588402, 2011. inhibition, % at 8.33 µM; in the data active = inhibition above about 50%
* = called active by the depositor. Sampled rows, rich in hits. Any-hit rate of the full collection: about 3.6%.

CCOC(=O)N/N=C/c1cn(CCCOc2ccc(C)cc2)c2ccccc12 was read as SENP1 inh 2, NR3A LBD binder -8, ATG4B inh 41*, NadD inh -3 and PLA2 counter 29.
Screening Cc1csc(N=Cc2ccc([N+](=O)[O-])cc2)n1 returned UCH37 inh 4.
`CC(=O)c1ccc(Nc2nc3ccccc3nc2NS(=O)(=O)c2cccs2)cc1` gave SENP1 inh -23, UCH37 inh -26, NR3A LBD binder -2, ATG4B inh -7 and NadD inh 6.
For CCOC(=O)c1ccc(N=C2SC(C(=O)Nc3ccc(C(=O)O)cc3)CC(=O)N2Cc2cccs2)cc1 (configuration not stated) the results were SENP1 inh 2, UCH37 inh -4, NR3A LBD binder -15, ATG4B inh 55*, NadD inh 19 and PLA2 counter 55*.
O=C(Nc1cccc(Cl)c1)c1ccc(NC2=NC3CS(=O)(=O)CC3S2)cc1 (configuration not stated) was read as SENP1 inh 1, UCH37 inh 1, NR3A LBD binder -3, ATG4B inh -17 and NadD inh 2.
`COc1cc2c(cc1NC(=S)Nc1ccccc1C)oc1ccccc12` gave SENP1 inh -1, UCH37 inh -8, NR3A LBD binder 0, ATG4B inh 7 and NadD inh -2.
`c1ccc(-c2nccc3ccccc23)cc1` gave SENP1 inh 1, UCH37 inh 4, NR3A LBD binder 1, ATG4B inh 4 and NadD inh -1.
Screening CCc1ccc(Nc2ccc(C(N)=O)cc2[N+](=O)[O-])cc1 returned SENP1 inh 3, UCH37 inh 9, NR3A LBD binder -6, ATG4B inh 72*, NadD inh -2 and PLA2 counter 81*.
CCOC(=O)C(=NC(C)CC)NNc1cccc(C(F)(F)F)c1 (configuration not stated) was read as SENP1 inh -45, UCH37 inh 2, NR3A LBD binder -6, ATG4B inh 40*, NadD inh -7 and PLA2 counter 4.
`O=S(=O)(c1ccc(Br)s1)N1CCc2ccccc2C1` gave SENP1 inh 2, UCH37 inh 6, NR3A LBD binder 4, ATG4B inh 57*, NadD inh -2 and PLA2 counter 27.
COc1ccc(C=O)cc1CN1CCCN(Cc2ccccc2F)S1(=O)=O was read as SENP1 inh 0, UCH37 inh 4, NR3A LBD binder 2, ATG4B inh 53*, NadD inh -9 and PLA2 counter 56*.
CC1CCC(=C(C#N)c2nc(-c3cc4ccccc4oc3=O)cs2)CC1 (configuration not stated) was read as SENP1 inh -3, UCH37 inh -63, NR3A LBD binder 2, ATG4B inh -6 and NadD inh 5.
`Cc1cc(C(F)(F)F)nn1CC(=O)N(C)c1ccccc1` gave SENP1 inh 1, UCH37 inh 0, NR3A LBD binder 0, ATG4B inh -9 and NadD inh -7.
CN(CC(=O)NCC1CCCO1)S(=O)(=O)c1cc(Cl)ccc1Cl (configuration not stated) was read as SENP1 inh 0, UCH37 inh 3, NR3A LBD binder 0, ATG4B inh 93*, NadD inh -1 and PLA2 counter 2.
Screening COc1ccc(NC(=S)Nc2ccccc2)cc1 returned SENP1 inh 1, UCH37 inh 1, NR3A LBD binder -5, ATG4B inh -3 and NadD inh 9.
For CC(/C=C1\SC(=S)N(c2ccc(C(=O)O)cc2)C1=O)=C\c1ccccc1 the results were SENP1 inh 2, NR3A LBD binder 4, ATG4B inh 52*, NadD inh 14, ATG4B conf 44* and PLA2 counter 47.
S=C(NN=Cc1ccc(Cl)c(Cl)c1)Nc1ccccc1Cl was read as UCH37 inh 6.
Screening CC(=O)Nc1ccc(S(=O)(=O)N(C)CC(=O)NN=Cc2ccncc2)cc1 returned UCH37 inh 4.
Screening CCCOc1cccc(C(=O)N/N=C/c2coc3ccccc3c2=O)c1 returned SENP1 inh 0, NR3A LBD binder 1, ATG4B inh 43*, NadD inh -2 and PLA2 counter 74*.
For CC(CC(=O)Nc1ccc(Cl)c(Cl)c1)=NNC(N)=S the results were UCH37 inh 5.
For Cc1cc(C)cc(N2C(=O)CN(Cc3ccccc3)C2=S)c1 the results were SENP1 inh 5, UCH37 inh 5, NR3A LBD binder 1, ATG4B inh 70*, NadD inh -8 and PLA2 counter 75*.
`CCNc1nc(NCC)nc(NN=Cc2ccc(O)c(O)c2)n1` gave UCH37 inh -4.
COC(=O)Cc1ccc(NC(=S)NCc2ccccc2Cl)cc1 was read as SENP1 inh 1, UCH37 inh 1, NR3A LBD binder -11, ATG4B inh 24 and NadD inh -4.
`COc1cc(C=NNc2nncn2N)ccc1OCc1c(C)no[n+]1[O-]` gave UCH37 inh 9.
Cc1cc(N/N=C/c2ccccc2F)nc(NCc2ccccc2)n1 was read as SENP1 inh 1, NR3A LBD binder 1, ATG4B inh 59*, NadD inh -4 and PLA2 counter 79*.
Screening O=C(NN=Cc1cccnc1)c1ccc(NC(=O)c2cccc(Cl)c2)cc1 returned UCH37 inh 6.
Screening Cc1cc(NC(=O)CSC2=NCCS2)no1 returned SENP1 inh -1, UCH37 inh 3, NR3A LBD binder 1, ATG4B inh -10 and NadD inh 1.
COc1c(Br)cc(C(N)=O)cc1OCc1ccccc1 was read as SENP1 inh 1, UCH37 inh 3, NR3A LBD binder -1, ATG4B inh 67*, NadD inh 7 and PLA2 counter 72*.
`O=C(/C=C/c1ccc(Cl)cc1)N1CCN(c2c(Cl)cccc2[N+](=O)[O-])CC1` gave SENP1 inh 1, UCH37 inh -2, NR3A LBD binder -3, ATG4B inh 44*, NadD inh -3 and PLA2 counter 47.
`CC(=NNC(=O)CN1CCN(S(=O)(=O)c2ccc(Br)cc2)CC1)c1ccco1` gave UCH37 inh -1.
